Reference: ChEMBL document CHEMBL1121917, “Structure--activity relationships in a broad-spectrum anthelmintic series. Acid chloride phenylhydrazones. 1. Aryl substitutions and chloride variations” (1981)

What was measured:
Mus musculus [1] = species on record: Mus musculus; experiment: Percent clearance of Nematospiroides dubius from mouse after oral treatment of 7.55 mg/mouse/day; type: functional
In short: (§1)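 Mice naturally carrying Syphacia obvelata were experimentally infected with Nematospiroides dubius and Hymenolepis nana, then grouped after a 2-week prepatency. Finely ground compound was suspended in aqueous 0.10% carboxymethylcellulose, 0.04% polysorbate 80 and 0.0042% polyparaben, and 0.1 mL was given orally by cannula once daily for 4 days to five mice. Necropsy followed 2 days later, scoring presence or absence of each parasite. Control clearance was subtracted from the treated clearance.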

Mus musculus [2] = species on record: Mus musculus; experiment: Percent clearance of Hymenolepis nana from mouse after oral treatment of 7.5 mg/mouse/day; type: functional; in short: as §1
Ovis aries [3] = experiment: Percent reduction in Trichuris eggs per gram, after treatment with 200 mg/kg dose of compound perorally in sheep; type: functional, Egg; conditions: dose 200 mg/kg; route oral
In short: (§2)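 Naturally parasitized lambs, dosed orally either with a suspension by stomach tube or with finely ground compound in gelatin capsules by balling gun. Activity was scored by the clinical test method, meaning a significant fall in helminth egg counts after treatment.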

Ovis aries [4] = experiment: Percent reduction in Strongyloides eggs per gram, after treatment with 200 mg/kg dose of compound perorally in sheep; type: functional, Egg; conditions: route oral; in short: as §2
Mus musculus [5] = species on record: Mus musculus; experiment: Percent clearance of Syphacaia obvelata from mouse after oral treatment of 0.45 mg/mouse/day; type: functional; in short: as §1
Ovis aries [6] = experiment: Percent reduction in Trichuris eggs per gram, after treatment with 400 mg/kg dose of compound perorally in sheep; type: functional, Egg; conditions: route oral; in short: as §2
Ovis aries [7] = experiment: Percent reduction in Haemonchus eggs per gram, after treatment with 400 mg/kg dose of compound perorally in sheep; type: functional, Egg; conditions: route oral
In short: (§3)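 Naturally parasitized lambs were dosed orally at the stated mg/kg. Dosing was either as a suspension of finely ground compound by stomach tube, or as ground compound weighed into gelatin capsules and given by balling gun. Activity was scored by the clinical test method: the decrease in posttreatment helminth eggs per gram.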

Mus musculus [8] = species on record: Mus musculus; experiment: Percent clearance of Nematospiroides dubius from mouse after oral treatment of 0.45 mg/mouse/day; type: functional; in short: as §1
Ovis aries [9] = experiment: Percent reduction in Haemonchus eggs per gram, after treatment of 200 mg/kg dose of compound perorally in sheep; type: functional, Egg; conditions: route oral
In short: (§4)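 Naturally parasitized lambs received compound orally, either as the aqueous suspension by stomach tube or as finely ground powder in gelatin capsules by balling gun. Activity was judged by the clinical test method, as a significant decrease in posttreatment helminth egg counts.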

Ovis aries [10] = experiment: Percent reduction in Trichostrongylus eggs per gram, after treatment with 400 mg/kg dose of compound perorally in sheep; type: functional, Egg; conditions: route oral; in short: as §2
Canis familiaris [11] = species on record: Canis familiaris; experiment: Percent reduction in Uncinaria eggs per gram, after oral treatment of 75 mg/dog dose of compound in a single treatment; type: functional, Canis lupus familiaris, Egg
Ovis aries [12] = experiment: Percent reduction in Ostertagia eggs per gram, after treatment of 200 mg/kg dose of compound perorally in sheep; type: functional, Egg; conditions: route oral; in short: as §3
Ovis aries [13] = experiment: Percent reduction in Trichostrongylus eggs per gram, after treatment of 200 mg/kg dose of compound perorally in sheep; type: functional, Egg; conditions: route oral
In short: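 Lambs naturally parasitized with helminths. Finely ground compound was given orally, either as an aqueous suspension by stomach tube or weighed into gelatin capsules given by balling gun. Activity was assessed by the clinical test method: the reduction in helminth egg counts after treatment.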

Ovis aries [14] = experiment: Percent reduction in Strongyloides eggs per gram, after treatment with 400 mg/kg dose of compound perorally in sheep; type: functional, Egg; conditions: route oral; in short: as §2
Ovis aries [15] = experiment: Percent reduction in Oesophagostomum eggs per gram, after treatment of 200 mg/kg dose of compound perorally in sheep; type: functional, Egg; conditions: route oral; in short: as §3
Ovis aries [16] = experiment: Percent reduction in Ostertagia eggs per gram, after treatment with 400 mg/kg dose of compound perorally in sheep; type: functional, Egg; conditions: route oral; in short: as §2
Canis familiaris [17] = species on record: Canis familiaris; experiment: Percent reduction in Toxascaris eggs per gram, after oral treatment of 75 mg/dog dose of compound in a single treatment; type: functional, Canis lupus familiaris, Egg
In short: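 Dogs naturally infected with Toxascaris leonina were experimentally infected with mixed Ancylostoma caninum and Uncinaria stenocephala larvae. Finely ground compound was given orally in gelatin capsules. Three egg count determinations were made before and three after treatment in each experiment.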

Canis familiaris [18] = species on record: Canis familiaris; experiment: Percent reduction in Ancylostoma eggs per gram, after oral treatment of 25 mg/dog dose of compound in a single treatment; type: functional, Canis lupus familiaris, Egg
In short: (§5)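 Dogs naturally infected with Toxascaris leonina were experimentally infected with mixed Ancylostoma caninum and Uncinaria stenocephala larvae. Finely ground compound was given orally in gelatin capsules. Fecal egg counts were taken three times before and three times after treatment, and activity was taken as the fall in egg counts.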

Ovis aries [19] = experiment: Percent reduction in Trichostrongylus eggs per gram, after treatment with 150 mg/kg dose of compound intraperitoneally in sheep; conditions: route intraperitoneal
Canis familiaris [20] = species on record: Canis familiaris; experiment: Percent reduction in Uncinaria eggs per gram, after oral treatment of 20 mg/dog dose of compound in a triple treatment; type: functional, Canis lupus familiaris, Egg
Ovis aries [21] = experiment: Percent reduction in Haemonchus eggs per gram, after treatment with 200 mg/kg dose of compound perorally in sheep; type: functional, Egg; conditions: dose 200 mg/kg; route oral; in short: as §3
Ovis aries [22] = experiment: Percent reduction in Oesophagostomum eggs per gram, after treatment with 100 mg/kg dose of compound perorally in sheep; type: functional, Egg; conditions: route oral; in short: as §3
Ovis aries [23] = experiment: Percent reduction in Trichostrongylus eggs per gram, after treatment with 200 mg/kg dose of compound perorally in sheep; type: functional, Egg; conditions: route oral; in short: as §2
Canis familiaris [24] = species on record: Canis familiaris; experiment: Percent reduction in Ancylostoma eggs per gram, after oral treatment of 20 mg/dog dose of compound in a triple treatment; type: functional, Canis lupus familiaris, Egg; in short: as §5
Canis familiaris [25] = species on record: Canis familiaris; experiment: Percent reduction in Uncinaria eggs per gram, after oral treatment of 25 mg/dog dose of compound in a single treatment; type: functional, Canis lupus familiaris, Egg
Ovis aries [26] = experiment: Percent reduction in Trichuris eggs per gram, after treatment with 100 mg/kg dose of compound perorally in sheep; type: functional, Egg; conditions: route oral; in short: as §2
Mus musculus [27] = species on record: Mus musculus; experiment: Percent clearance of Syphacaia obvelata from mouse after oral treatment of 1.5 mg/mouse/day; type: functional; in short: as §1
Ovis aries [28] = experiment: Percent reduction in Strongyloides eggs per gram, after treatment with 200 mg/kg dose of compound perorally
Mus musculus [29] = species on record: Mus musculus; experiment: Percent clearance of Hymenolepis nana from mouse after oral treatment of 1.5 mg/mouse/day; type: functional; in short: as §1
Canis familiaris [30] = species on record: Canis familiaris; experiment: Percent reduction in Ancylostoma eggs per gram, after oral treatment of 10 mg/dog dose of compound in a double treatment; type: functional, Canis lupus familiaris, Egg; in short: as §5
Ovis aries [31] = experiment: Percent reduction in Ostertagia eggs per gram, after treatment with 200 mg/kg dose of compound perorally in sheep; type: functional, Egg; conditions: route oral; in short: as §2
Ovis aries [32] = experiment: Percent reduction in Trichostrongylus eggs per gram, after treatment with 100 mg/kg dose of compound perorally in sheep; type: functional, Egg; conditions: route oral; in short: as §2
Canis familiaris [33] = species on record: Canis familiaris; experiment: Percent reduction in Ancylostoma eggs per gram, after oral treatment of 20 mg/dog dose of compound in a single treatment; type: functional, Canis lupus familiaris, Egg; in short: as §5
Canis familiaris [34] = species on record: Canis familiaris; experiment: Percent reduction in Uncinaria eggs per gram, after oral treatment of 10 mg/dog dose of compound in a double treatment; type: functional, Canis lupus familiaris, Egg
Ovis aries [35] = experiment: Percent reduction in Ostertagia eggs per gram, after treatment with 100 mg/kg dose of compound perorally in sheep; type: functional, Egg; conditions: route oral; in short: as §3
Ovis aries [36] = experiment: Percent reduction in Strongyloides eggs per gram, after treatment with 100 mg/kg dose of compound perorally in sheep; type: functional, Egg; conditions: route oral; in short: as §2
Canis familiaris [37] = species on record: Canis familiaris; experiment: Percent reduction in Uncinaria eggs per gram, after oral treatment of 20 mg/dog dose of compound in a single treatment; type: functional, Canis lupus familiaris, Egg
Ovis aries [38] = experiment: Percent reduction in Haemonchus eggs per gram, after treatment with 100 mg/kg dose of compound perorally in sheep; type: functional, Egg; conditions: route oral; in short: as §4
Ovis aries [39] = experiment: Percent reduction in Oesophagostomum eggs per gram, after treatment with 200 mg/kg dose of compound perorally in sheep; type: functional, Egg; conditions: dose 200 mg/kg; route oral; in short: as §3
Mus musculus [40] = species on record: Mus musculus; experiment: Percent clearance of Nematospiroides dubius from mouse after oral treatment of 0.57 mg/mouse/day; type: functional; in short: as §1
Mus musculus [41] = species on record: Mus musculus; experiment: Percent clearance of Syphacaia obvelata from mouse after oral treatment of 0.57 mg/mouse/day; type: functional; in short: as §1

O=[N+]([O-])c1ccc(/C(Cl)=N/Nc2ccccc2)cc1
Parasite_Clearance (Mus musculus [1]): 0%
Parasite_Clearance (Mus musculus [2]): 0%

Fc1c(F)c(F)c(/C(Cl)=N/Nc2ccccc2)c(F)c1F
Reduction (Ovis aries [3]): 10%
Reduction (Ovis aries [4]): 93%
Parasite_Clearance (Mus musculus [5]): 0%
Reduction (Ovis aries [6]): 88%
Reduction (Ovis aries [7]): 96%
Parasite_Clearance (Mus musculus [8]): 0%
Reduction (Ovis aries [9]): 85%
Reduction (Ovis aries [10]): 96%
Reduction (Canis familiaris [11]): 100%
Reduction (Ovis aries [12]): 93%
Reduction (Ovis aries [13]): 0%
Reduction (Ovis aries [14]): 99%
Reduction (Ovis aries [15]): 100%
Reduction (Ovis aries [16]): 95%
Reduction (Canis familiaris [17]): 71.4%

CCCCOc1ccc(/C(Cl)=N/Nc2ccccc2)cc1
Reduction (Canis familiaris [18]): 100%
Reduction (Ovis aries [19]): 0%
Reduction (Canis familiaris [20]): 100%
Reduction (Ovis aries [21]): 100%
Reduction (Ovis aries [22]): 100%
Reduction (Ovis aries [23]): 100%
Reduction (Canis familiaris [24]): 0%
Reduction (Canis familiaris [25]): 67%
Reduction (Ovis aries [26]): 100%
Parasite_Clearance (Mus musculus [27]): 100%
Reduction (Ovis aries [28]): 100%
Parasite_Clearance (Mus musculus [29]): 100%
Reduction (Canis familiaris [30]): 92%
Reduction (Ovis aries [31]): 100%
Reduction (Ovis aries [32]): 100%
Reduction (Canis familiaris [33]): 86%
Reduction (Canis familiaris [34]): 75%
Reduction (Ovis aries [35]): 100%
Reduction (Ovis aries [36]): 32%
Reduction (Canis familiaris [37]): 86%
Reduction (Ovis aries [38]): 100%
Reduction (Ovis aries [39]): 100%

Cl/C(=N\Nc1ccccc1)c1cc(Cl)cc(Cl)c1
Parasite_Clearance (Mus musculus [40]): 0%
Parasite_Clearance (Mus musculus [41]): 25%
